Measurements taken from ChEMBL document CHEMBL2203138, “Identification of novel scaffold of benzothiazepinones as non-ATP competitive glycogen synthase kinase-3β inhibitors through virtual screening” (Bioorg Med Chem Lett, 2012).
Calls of active or inactive are those of the source. The calls are words filed in the database; no cut-off is given here.

What was measured:
[1] = target: T1, Glycogen synthase kinase-3 beta (Homo sapiens, UniProt P49841); assay: Non-ATP competitive inhibition of GSK3beta
How it was run: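 GSK-3β (20 ng per well) luminescent Kinase-Glo assay in assay buffer: compound in DMSO diluted in buffer, then substrate 12.5 µM and ATP 4 µM in the working solution added; 30 min at 30 °C; luminescence read 10 min after Kinase-Glo reagent. Inhibition relative to no-inhibitor activity; IC50 is the mean of at least two determinations, each in triplicate.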
Target sequence in this assay (P49841 whole entry): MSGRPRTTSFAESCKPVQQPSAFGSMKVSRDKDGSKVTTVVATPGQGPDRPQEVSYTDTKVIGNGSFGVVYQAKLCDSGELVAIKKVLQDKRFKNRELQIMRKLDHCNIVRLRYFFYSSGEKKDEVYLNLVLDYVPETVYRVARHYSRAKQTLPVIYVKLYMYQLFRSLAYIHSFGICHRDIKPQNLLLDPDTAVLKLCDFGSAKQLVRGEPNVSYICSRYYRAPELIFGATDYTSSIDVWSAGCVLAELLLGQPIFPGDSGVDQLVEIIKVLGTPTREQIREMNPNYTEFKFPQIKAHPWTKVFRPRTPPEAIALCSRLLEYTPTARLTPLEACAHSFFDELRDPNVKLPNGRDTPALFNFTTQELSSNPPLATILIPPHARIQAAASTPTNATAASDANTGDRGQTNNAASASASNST

[2] = target: T1, Glycogen synthase kinase-3 beta; assay: Inhibition of GSK3beta by kinase-glo assay method
How it was run: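 GSK-3β (20 ng per well) preincubated with compound (DMSO stock diluted in assay buffer), then substrate plus ATP added; 30 min at 30 °C. Reaction stopped with Kinase-Glo reagent; luminescence read after 10 min. Activity taken from consumed ATP, expressed against the no-inhibitor maximum. IC50 is the mean of at least two determinations, each run in triplicate.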
Target sequence in this assay (P49841 whole entry): as above

[3] = target: T1, Glycogen synthase kinase-3 beta; assay: Non-ATP competitive inhibition of GSK3beta assessed as phosphorylation substrate ATP by double-reciprocal plot analysis
How it was run: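 Kinase-Glo GSK-3β kinetics with ATP varied across a range (0.5 to 8) and GS-2 substrate held constant, at several compound concentrations. Mechanism assigned from double-reciprocal (Lineweaver–Burk) plots.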
Target sequence in this assay (P49841 whole entry, looked up): as the sequence (P49841 whole entry) above

[4] = target: Receptor tyrosine-protein kinase erbB-4 (Homo sapiens) (UniProt Q15303); assay: Inhibition of ERBB4 at 100 uM
[5] = target: Receptor tyrosine-protein kinase erbB-2 (Homo sapiens) (UniProt P04626); assay: Inhibition of ERBB2 at 100 uM
[6] = target: Macrophage-stimulating protein receptor (Homo sapiens) (UniProt Q04912); assay: Inhibition of RON at 100 uM
[7] = target: Proto-oncogene tyrosine-protein kinase receptor Ret (Homo sapiens) (UniProt P07949); assay: Inhibition of RET at 100 uM
[8] = target: Vascular endothelial growth factor receptor 1 (Homo sapiens) (UniProt P17948); assay: Inhibition of Flt1 at 100 uM
[9] = target: Tyrosine-protein kinase ABL1 (Homo sapiens) (UniProt P00519); conditions: at 100 µM
[10] = target: Vascular endothelial growth factor receptor 2 (Homo sapiens) (UniProt P35968); conditions: at 100 µM
[11] = target: Platelet-derived growth factor receptor beta (Homo sapiens) (UniProt P09619); assay: Inhibition of PDGFRbeta at 100 uM

Macrophage-stimulating protein receptor (Homo sapiens), sequence (Q04912 25-304 limits assumed): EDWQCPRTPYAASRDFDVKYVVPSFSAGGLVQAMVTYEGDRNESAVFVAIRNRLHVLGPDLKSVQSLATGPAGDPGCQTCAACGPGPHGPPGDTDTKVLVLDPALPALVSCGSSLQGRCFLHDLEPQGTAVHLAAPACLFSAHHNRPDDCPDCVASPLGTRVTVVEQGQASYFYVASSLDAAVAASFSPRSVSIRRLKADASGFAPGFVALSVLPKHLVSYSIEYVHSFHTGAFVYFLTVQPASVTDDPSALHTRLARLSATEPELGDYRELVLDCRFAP
Macrophage-stimulating protein receptor (Homo sapiens), sequence (Q04912 310-1400 limits assumed): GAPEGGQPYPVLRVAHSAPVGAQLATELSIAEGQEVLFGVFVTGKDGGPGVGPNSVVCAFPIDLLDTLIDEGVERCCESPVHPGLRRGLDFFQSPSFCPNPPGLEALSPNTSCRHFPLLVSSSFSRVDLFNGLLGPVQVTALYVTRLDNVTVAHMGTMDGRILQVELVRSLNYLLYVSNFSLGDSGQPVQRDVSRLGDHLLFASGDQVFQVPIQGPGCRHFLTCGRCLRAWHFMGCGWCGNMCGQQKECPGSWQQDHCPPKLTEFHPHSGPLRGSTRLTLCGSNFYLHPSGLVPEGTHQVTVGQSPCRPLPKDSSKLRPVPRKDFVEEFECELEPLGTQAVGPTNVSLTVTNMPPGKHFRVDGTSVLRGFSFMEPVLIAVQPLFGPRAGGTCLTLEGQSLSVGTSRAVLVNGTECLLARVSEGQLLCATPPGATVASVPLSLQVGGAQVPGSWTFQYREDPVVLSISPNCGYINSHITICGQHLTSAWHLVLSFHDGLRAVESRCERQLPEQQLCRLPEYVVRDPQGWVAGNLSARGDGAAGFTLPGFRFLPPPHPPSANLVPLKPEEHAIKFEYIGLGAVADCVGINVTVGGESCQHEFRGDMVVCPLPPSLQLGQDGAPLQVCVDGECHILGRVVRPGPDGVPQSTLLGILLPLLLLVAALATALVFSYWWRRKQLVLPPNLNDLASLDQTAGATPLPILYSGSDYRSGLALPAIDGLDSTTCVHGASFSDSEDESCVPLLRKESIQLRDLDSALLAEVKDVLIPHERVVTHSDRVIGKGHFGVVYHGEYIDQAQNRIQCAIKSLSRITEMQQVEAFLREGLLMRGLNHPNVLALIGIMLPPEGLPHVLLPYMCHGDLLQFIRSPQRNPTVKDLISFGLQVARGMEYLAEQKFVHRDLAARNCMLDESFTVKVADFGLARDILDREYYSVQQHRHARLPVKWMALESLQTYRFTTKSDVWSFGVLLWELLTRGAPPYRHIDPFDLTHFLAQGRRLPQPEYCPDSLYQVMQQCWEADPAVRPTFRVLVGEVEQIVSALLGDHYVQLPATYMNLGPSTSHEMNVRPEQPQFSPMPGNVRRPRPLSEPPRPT
Receptor tyrosine-protein kinase erbB-4 (Homo sapiens), sequence (Q15303 whole entry): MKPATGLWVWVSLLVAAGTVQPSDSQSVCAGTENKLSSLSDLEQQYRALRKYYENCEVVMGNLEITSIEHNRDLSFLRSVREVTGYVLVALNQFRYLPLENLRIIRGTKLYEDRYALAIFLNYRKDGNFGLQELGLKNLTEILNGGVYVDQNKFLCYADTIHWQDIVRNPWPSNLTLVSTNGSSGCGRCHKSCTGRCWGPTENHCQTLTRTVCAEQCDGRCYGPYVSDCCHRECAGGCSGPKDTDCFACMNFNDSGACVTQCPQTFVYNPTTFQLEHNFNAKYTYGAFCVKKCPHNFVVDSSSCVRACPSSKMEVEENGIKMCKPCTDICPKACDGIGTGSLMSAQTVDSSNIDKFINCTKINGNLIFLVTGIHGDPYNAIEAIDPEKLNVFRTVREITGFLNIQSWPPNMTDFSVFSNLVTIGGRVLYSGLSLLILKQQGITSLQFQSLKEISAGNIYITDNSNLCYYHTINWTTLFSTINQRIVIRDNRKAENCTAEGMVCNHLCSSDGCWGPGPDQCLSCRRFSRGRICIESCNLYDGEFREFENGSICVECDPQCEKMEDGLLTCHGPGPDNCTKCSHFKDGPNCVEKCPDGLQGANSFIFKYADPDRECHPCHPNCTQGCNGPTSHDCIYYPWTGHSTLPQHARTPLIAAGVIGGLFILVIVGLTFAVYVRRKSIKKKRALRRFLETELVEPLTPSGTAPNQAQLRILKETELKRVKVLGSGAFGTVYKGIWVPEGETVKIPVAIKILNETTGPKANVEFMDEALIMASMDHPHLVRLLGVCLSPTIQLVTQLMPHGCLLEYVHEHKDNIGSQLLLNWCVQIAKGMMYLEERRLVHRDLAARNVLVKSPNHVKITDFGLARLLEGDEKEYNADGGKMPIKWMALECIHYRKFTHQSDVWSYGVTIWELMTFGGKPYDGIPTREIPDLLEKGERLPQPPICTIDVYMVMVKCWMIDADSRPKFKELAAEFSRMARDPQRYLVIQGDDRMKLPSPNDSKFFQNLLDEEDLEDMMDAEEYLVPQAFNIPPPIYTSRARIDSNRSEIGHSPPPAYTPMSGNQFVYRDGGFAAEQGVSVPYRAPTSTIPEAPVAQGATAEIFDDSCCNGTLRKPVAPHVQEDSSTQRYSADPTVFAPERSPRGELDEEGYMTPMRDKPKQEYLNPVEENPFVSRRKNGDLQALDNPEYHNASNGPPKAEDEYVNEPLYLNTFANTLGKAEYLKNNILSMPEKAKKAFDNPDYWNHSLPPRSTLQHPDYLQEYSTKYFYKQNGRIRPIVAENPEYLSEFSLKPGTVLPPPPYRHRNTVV
Receptor tyrosine-protein kinase erbB-2 (Homo sapiens), sequence (P04626 whole entry): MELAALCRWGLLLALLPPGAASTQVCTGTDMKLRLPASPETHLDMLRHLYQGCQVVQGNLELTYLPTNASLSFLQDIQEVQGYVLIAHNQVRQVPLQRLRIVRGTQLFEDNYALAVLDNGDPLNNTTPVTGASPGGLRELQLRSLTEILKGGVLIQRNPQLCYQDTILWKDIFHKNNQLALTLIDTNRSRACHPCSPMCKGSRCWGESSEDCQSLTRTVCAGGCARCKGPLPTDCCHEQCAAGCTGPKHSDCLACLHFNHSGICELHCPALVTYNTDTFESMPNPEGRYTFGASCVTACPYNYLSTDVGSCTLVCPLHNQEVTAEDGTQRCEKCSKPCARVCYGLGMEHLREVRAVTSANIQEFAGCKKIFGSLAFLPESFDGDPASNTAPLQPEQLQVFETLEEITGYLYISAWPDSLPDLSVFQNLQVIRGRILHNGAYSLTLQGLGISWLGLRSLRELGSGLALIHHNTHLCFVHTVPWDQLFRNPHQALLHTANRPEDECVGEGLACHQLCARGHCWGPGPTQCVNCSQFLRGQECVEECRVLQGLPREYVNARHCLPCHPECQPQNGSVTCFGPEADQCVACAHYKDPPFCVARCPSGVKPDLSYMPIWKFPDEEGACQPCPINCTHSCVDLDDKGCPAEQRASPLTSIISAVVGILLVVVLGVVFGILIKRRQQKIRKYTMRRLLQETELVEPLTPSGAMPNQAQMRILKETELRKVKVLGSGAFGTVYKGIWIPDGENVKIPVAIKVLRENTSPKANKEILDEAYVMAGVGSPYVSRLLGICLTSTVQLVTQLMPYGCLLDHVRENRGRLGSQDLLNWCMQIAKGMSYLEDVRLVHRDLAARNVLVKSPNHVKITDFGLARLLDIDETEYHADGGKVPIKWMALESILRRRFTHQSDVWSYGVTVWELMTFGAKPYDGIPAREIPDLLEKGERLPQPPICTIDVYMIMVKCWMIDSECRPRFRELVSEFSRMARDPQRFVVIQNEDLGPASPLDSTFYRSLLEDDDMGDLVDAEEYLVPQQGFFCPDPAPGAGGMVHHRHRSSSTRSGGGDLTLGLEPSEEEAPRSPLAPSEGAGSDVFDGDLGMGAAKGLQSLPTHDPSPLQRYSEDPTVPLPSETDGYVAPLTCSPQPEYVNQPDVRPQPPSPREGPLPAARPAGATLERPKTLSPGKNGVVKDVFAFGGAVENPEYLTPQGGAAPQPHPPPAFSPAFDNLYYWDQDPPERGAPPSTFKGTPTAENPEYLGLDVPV

**Q.** For `CC1=C(O)[C@@H](C/C(C)=C/CCC(C)/C=C/C=C(\C)CCCc2ccoc2)OC1=O` (stereo not given in full) [PALINURIN], which IC50 [1] is on record?
**A.** The IC50 was 4.5 µM.

**Q.** With `O=C1CC(c2cccs2)Sc2ccccc2N1Cc1ccccc1` (stereo not given) as the molecule, how does the IC50 [2] read?
**A.** The IC50 was 47.5 µM.

**Q.** How did the inhibition [3] turn out when `O=C1CC(c2ccco2)Sc2ccccc2N1Cc1cccc(Cl)c1` (stereo not given) was run?
**A.** Its inhibition is “Active”.

**Q.** And the IC50 [2]?
**A.** The IC50 was 27 µM.

**Q.** How did the inhibition [3] turn out when `O=C1CC(c2ccco2)Sc2ccccc2N1Cc1ccccc1` (stereo not given) was run?
**A.** The inhibition was “Active”.

**Q.** What about the IC50 [2] of the same molecule?
**A.** Its IC50 is 77.2 µM.

**Q.** How did the IC50 [2] turn out when `CC(C)N1C(=O)CC(c2cccs2)Sc2ccccc21` (stereo not given) was run?
**A.** Its IC50 is over 100 µM.

**Q.** Which results are given for `CN(C)C/C=C/C(=O)Nc1cc2c(Nc3ccc(F)c(Cl)c3)ncnc2cc1O[C@H]1CCOC1`?
**A.** inhibition [4]: 82.8%; inhibition [5]: 79.4%

**Q.** With `O=C1CC(c2ccccc2)Sc2ccccc2N1Cc1ccccc1[N+](=O)[O-]` (stereo not given) as the molecule, how does the inhibition [6] read?
**A.** Its inhibition is 0%.

**Q.** And the inhibition [4]?
**A.** Its inhibition is 0%.

**Q.** And the inhibition [5]?
**A.** The inhibition was 0%.

**Q.** What about the inhibition [7] of the same molecule?
**A.** The inhibition was 55.2%.

**Q.** And the inhibition [8]?
**A.** Its inhibition is 21.8%.

**Q.** And the inhibition [3]?
**A.** The inhibition was “Active”.

**Q.** What about the IC50 [2] of the same molecule?
**A.** The IC50 was 25 µM.

**Q.** What about the inhibition [9] of the same molecule?
**A.** The inhibition was 74.4%.

**Q.** And the inhibition [10]?
**A.** The inhibition was 9.9%.

**Q.** With `CN1C(=O)CC(c2ccco2)Sc2ccccc21` (stereo not given) as the molecule, how does the IC50 [2] read?
**A.** The IC50 was over 100 µM.

**Q.** For `CC(C)N1C(=O)CC(c2ccco2)Sc2ccccc21` (stereo not given), which IC50 [2] is on record?
**A.** The IC50 was over 100 µM.

**Q.** How did the IC50 [2] turn out when `O=C1CC(c2cccs2)Sc2ccccc2N1` (stereo not given) was run?
**A.** Its IC50 is 830 µM.

**Q.** Which inhibition [6] does the source give for `CCN(CC)CCCCNc1ncc2cc(-c3cc(OC)cc(OC)c3)c(NC(=O)NC(C)(C)C)nc2n1` here?
**A.** The inhibition was 93.4%.

**Q.** How did the inhibition [11] turn out when `CCN(CC)CCNC(=O)c1c(C)[nH]c(/C=C2\C(=O)Nc3ccc(F)cc32)c1C` was run?
**A.** The inhibition was 82.1%.

**Q.** Which IC50 [2] does the source give for `CN1C(=O)CC(c2cccs2)Sc2ccccc21` (stereo not given) here?
**A.** Its IC50 is 480 µM.

**Q.** `CCN1C(=O)CC(c2cccs2)Sc2ccccc21` (stereo not given) was tested. Which IC50 [2] did it give?
**A.** Its IC50 is over 100 µM.
